Compound activity from PubChem.
PfG6PD inh: PfG6PD enzyme inhibitors, primary screen, biochemical, fluorescence intensity, uHTS; actives 0.78% (n = 350,000); inhibition, % at 20 µM; PfGluPho enzyme, NADPH resazurin-diaphorase fluorescence; glucose-6-phosphate dehydrogenase-6-phosphogluconolactonase (Plasmodium falciparum 3D7);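 active means inhibition reaching at least a set limit at 20 µM in the primary screen, cut at about 59% in these data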
HKDC1 inhibitor: HKDC1 hexokinase inhibitors, primary screen, biochemical, fluorescence, uHTS | inhibition, % at 20 µM | recombinant HKDC1, G6PDH/diaphorase resazurin coupled fluorescence | Q2TB90 | actives 0.16% (n = 340,000) | AID 493160, 2011;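 active means inhibition above about 35% when tested at 20 µM, limit read from the data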
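Test system: recombinant HKDC1 (HK5) hexokinase enzyme, produced in-house / Doses: 20 µM test compound, 1% DMSO / Timing: 90 min, room temperature / Detection: G6PDH/diaphorase-coupled fluorescence, 1 mM NADP, 100 µM resazurin, 525/613 nm / Control set: DMSO wells with and without enzyme mix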
T cell HTS: modulators of CD8 T cell-vesicle binding, primary screen, mouse 2C CD8+ T cells, flow cytometry; actives 0.068% (n = 330,000); 2C CD8+ T cell-vesicle binding; hits give low values; response (vesicle binding), % at 7 µM;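 active means response, share of CD8 T cells binding vesicles, and their 90th percentile fluorescence all below set limits, cut at about 80% in these data, passing the limit was not always enough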;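 further: values below 100% mean blocked vesicle binding to the CD8+ T cells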
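Read-out – percent CD8+ FL2 mean versus row control · System – murine 2C transgenic CD8+ T lymphocytes · Times – 1.5 h cell–vesicle binding at 37 °C, then 20 min icy labelling · Control set – naked vesicles low, QL9 vesicles with vehicle high · Detection – cytometric PE anti-B7-1 and Alexa647 anti-CD8 signals after 1% paraformaldehyde fixation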
ATG4B inh: ATG4B protease inhibitors, primary screen, biochemical, fluorescence, uHTS; Cysteine protease ATG4B (Homo sapiens), Q9Y4P1; ATG4B cleavage of LC3-PLA2, NBD-HPC fluorescence, 1 h; inhibition, % at 8.33 µM; actives 0.51% (n = 340,000); in the data active means inhibition above about 40%
Target sequence (Q9Y4P1 whole entry, looked up): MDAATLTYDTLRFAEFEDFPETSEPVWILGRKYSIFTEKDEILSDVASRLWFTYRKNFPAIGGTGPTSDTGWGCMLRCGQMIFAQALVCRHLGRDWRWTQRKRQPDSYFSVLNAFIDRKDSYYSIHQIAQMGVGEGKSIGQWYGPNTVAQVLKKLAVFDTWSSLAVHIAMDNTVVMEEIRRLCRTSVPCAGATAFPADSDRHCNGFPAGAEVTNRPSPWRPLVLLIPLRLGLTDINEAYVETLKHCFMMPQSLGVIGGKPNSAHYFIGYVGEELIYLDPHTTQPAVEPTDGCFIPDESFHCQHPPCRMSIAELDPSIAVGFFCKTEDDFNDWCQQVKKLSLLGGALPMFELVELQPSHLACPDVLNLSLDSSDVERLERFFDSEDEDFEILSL
PKA-R1A act: activators of PKA-R1A holoenzyme, primary screen, biochemical, fluorescence polarization, Cy5-IP20, bovine R1A, mouse PKAc | cAMP-dependent protein kinase type I-alpha regulatory subunit (Bos taurus) + … | PKA-R1A dissociation; scaled: DMSO 0%, 113 µM cGMP 100% | activation, % at 11.4 µM | actives 0.083% (n = 340,000) | AID 504707, 2011;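 active means percent activation above the mean of all tested compounds plus 3 SD, cut at about 19% in these data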;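 further: higher means more PKAc released from R1A so a rise in polarization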
PKA-R2B activ: activators of PKA-R2B holoenzyme, primary screen, biochemical, fluorescence polarization, Cy5-IP20, human. cAMP-dependent protein kinase catalytic subunit beta (Homo sapiens) + cAMP-dependent …. PKA-R2B holoenzyme dissociation; R2B truncated from residue 108, S112A mutant; 0% DMSO only, 100% 113 µM cGMP. activation, % at 11.4 µM. actives 0.079% (n = 340,000);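 active means activation above a cutoff set at the mean over all compounds plus 3 SD, cut at about 18% in these data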;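 further: higher means more holoenzyme dissociation and a rise in polarization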
ATG4B conf: ATG4B protease inhibitors, retest, confirmation, biochemical, fluorescence, single concentration; ATG4B protease fluorescent substrate cleavage assay; actives 92% (n = 320); shares compounds with ATG4B inh; inhibition, % at 8.33 µM; AID 504757, 2011; in the data active means inhibition above about 39%
PLA2 ctr: PLA2 enzyme inhibition, counter-screen for ATG4B inhibitor project, biochemical, single concentration, uHTS hits | shares compounds with ATG4B inh | purified PLA2, NBD-C6-HPC fluorescence, 45 min | inhibition, % at 8.33 µM | actives 66% (n = 1,600); in the data active means inhibition above about 50%
Target sequence (P04054 whole entry, looked up): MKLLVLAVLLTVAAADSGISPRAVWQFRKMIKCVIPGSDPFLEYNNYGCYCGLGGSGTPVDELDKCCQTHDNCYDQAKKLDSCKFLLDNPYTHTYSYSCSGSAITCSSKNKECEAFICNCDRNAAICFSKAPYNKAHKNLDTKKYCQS
Each line names hits and unclear results; the compound was inactive in the other large screens (follow-up assays come after a bar, where shown). A selection: hits, their analogues and other compounds. The true share with any hit is near 1.6%.

Cc1ccsc1/C=C1\CCc2ccccc2C1=O	ATG4B inh 45.6 | PLA2 ctr 67.8
CC(=O)Nc1ccc(CN2CCCN(C)CC2)cc1	none
COc1cccc(C2Nc3ccc4ccccc4c3C3=C2C(=O)CC(C)(C)C3)c1OCC(=O)O (stereo not drawn)	none
CCC(C)[C@H](Nc1nc(-c2ccccc2)nc2c1oc1ccccc12)C(=O)O (stereo partly drawn)	ATG4B inh 44.1 | PLA2 ctr 54.4
COc1ccc(C=O)cc1CN1CCCN(Cc2ccccc2F)S1(=O)=O	ATG4B inh 52.6 | PLA2 ctr 56.0
O=c1[nH]c(=S)[nH]c2c1C(c1ccc(Br)cc1)c1c([nH]c(=S)[nH]c1=O)O2	ATG4B inh 53 | ATG4B conf inactive | PLA2 ctr inactive
COc1ccc(-c2nc(CS(=O)(=O)CC(=O)NCc3ccccc3Br)c(C)o2)cc1	ATG4B inh 83.8 | PLA2 ctr 91.8
Cc1c(CCOC(=O)CC23CC4CC(CC(C4)C2)C3)sc[n+]1CC(=O)c1ccccc1	none
Cc1ccccc1NC(=O)CSCC(=O)Nc1ccccc1C	none
Cc1cc(Br)c(OCc2ccc(C(=O)N/N=C3\CC4CC=CC34)cc2)c(Br)c1 (stereo not drawn)	ATG4B inh 48 | PLA2 ctr inactive
O=C(c1ccc(Cn2c(=S)[nH]c3ccccc3c2=O)cc1)N1CCN(c2ccccn2)CC1	ATG4B inh 46.9 | PLA2 ctr 65.7
N#Cc1sc(C(N)=O)c(-c2ccccc2)c1-c1ccccc1	ATG4B inh 68 | PLA2 ctr 66
N#Cc1c(NC(=S)NC(=O)C2CCCC2)sc2c1CCCCC2	ATG4B inh 74 | PLA2 ctr inactive
CC(C)CN(C(=O)COC(=O)CNC(=O)c1ccccc1)c1c(N)n(Cc2ccccc2)c(=O)[nH]c1=O	none
C=CCn1c(SCC(=O)Nc2ccc3c(c2)CCC3)nnc1-c1cccs1	ATG4B inh 67 | PLA2 ctr 52
CCCCn1c(NC(=O)c2ccccc2)c(C#N)c2nc3ccccc3nc21	ATG4B inh 55 (no result: T cell HTS) | PLA2 ctr 60
Cc1ccc(C(=O)N(CC(=O)NC2CCCC2)c2ccccc2F)s1	none (no result: HKDC1 inhibitor, T cell HTS, ATG4B inh)
Cc1ccc(-c2c3c(nc4sc(C(N)=O)c(N)c24)CCC3)cc1	ATG4B inh 55 | PLA2 ctr 59
Cc1cccc(C(=O)c2cnc3ccccc3c2-c2ccccc2)c1	ATG4B inh 57 | PLA2 ctr 59
CCCOc1ccc2ccccc2c1/C=C1\SC(=O)NC1=O	none (no result: ATG4B inh) | PLA2 ctr inactive
Cc1cccc(C(=O)NNC(=O)c2ccccc2)c1	none
CCOC(=O)c1sc2ccccc2c1NC(=O)c1coc2ccccc2c1=O	ATG4B inh 53 | PLA2 ctr inactive
COc1ccc(-n2c(C)c(C(C)=O)c3cc(OCC(N)=O)ccc32)cc1	ATG4B inh 50 | PLA2 ctr 58
Cc1cn(C2CC(OC(=O)C(C)C)C(CO)O2)c(=O)[nH]c1=O (stereo not drawn)	none
CC(=O)c1cccc(NC(=S)NNC(=O)c2ccc(C)c([N+](=O)[O-])c2)c1	none
COc1ccc(-c2nc(CS(=O)(=O)CC(=O)NCc3ccccc3OC)c(C)o2)cc1	none
COc1ccc2cc(C(=O)N(C)CC(=O)Nc3ccccc3Br)ccc2c1	none
Nc1cc(S(=O)(=O)Nc2ccccc2Cl)ccc1N1CCCC1	none
Cc1ccc(C(=O)N(CC(=O)Nc2ccc(Cl)c(Cl)c2)Cc2ccco2)cc1	none
CN(C(=O)c1ccc(Cl)cc1)c1ccc(OCC(=O)Nc2cc(C(=O)O)ccc2Cl)cc1	none (no result: T cell HTS, PKA-R1A act, PKA-R2B activ)
O=C1NC(=O)/C(=C\c2ccc(OCc3ccccc3)cc2)S1	none
COc1cccc(CNC(=O)C2CCN(S(=O)(=O)c3ccc4c(c3)CC(C)N4C(=O)C3CC3)CC2)c1 (stereo not drawn)	ATG4B inh 56.2 | PLA2 ctr 57.7
CC1CCN(C(C)C(=O)Nc2ccccc2-c2ccccc2)CC1 (stereo not drawn)	ATG4B inh 43 | PLA2 ctr 53
O=[N+]([O-])c1cc2cccnc2c2ncccc12	none (no result: PKA-R1A act, PKA-R2B activ)
O=C(O)CN1C(=O)/C(=C\c2cc([N+](=O)[O-])ccc2OCc2ccccc2Cl)SC1=S	ATG4B inh 75 | PLA2 ctr 60
CC1CCN(CC(=O)Nc2ccccc2-c2ccccc2)CC1	ATG4B inh 45 | PLA2 ctr 69
CC(NS(=O)(=O)c1cccc(Cl)c1F)[C@H](O)c1ccccc1 (stereo partly drawn)	none (no result: HKDC1 inhibitor, T cell HTS, ATG4B inh)
Cc1nnc(SCC(=O)N(CCC#N)c2ccc3c(c2)OCCO3)s1	none
O=C(/C=C/c1ccc(Cl)cc1)N1CCN(c2c(Cl)cccc2[N+](=O)[O-])CC1	ATG4B inh 44 | PLA2 ctr inactive
O=C(NC[C@@H]1CC[C@@H](Cc2ccc(-c3ccccc3)cc2)O1)Nc1ccc(Br)cc1	ATG4B inh 41.8 (no result: T cell HTS) | PLA2 ctr 85.9
CCOc1ccc(N(CC(=O)Nc2cc(Cl)ccc2C)S(C)(=O)=O)cc1	none
O=C(N/N=C/c1coc2ccccc2c1=O)c1cc(Br)c(O)c(Br)c1	none
O=C(O)CN1C(=O)/C(=C\c2cc(Br)ccc2OCc2ccc(Cl)cc2)SC1=S	ATG4B inh 52 | ATG4B conf 53 | PLA2 ctr inactive
Fc1ccc(NCc2ccccc2F)cc1Cl	ATG4B inh 41.5 | ATG4B conf 68.5 | PLA2 ctr inactive
Nc1c(C(=O)CSc2n[nH]c(-c3ccccc3)n2)c(=O)[nH]c(=O)n1C1CC1	none (no result: T cell HTS)
COc1ccc2c(c1)[nH]c1c(N3CCN(Cc4ccc5c(c4)OCO5)CC3)ncnc12	ATG4B inh 45 | PLA2 ctr 58
NC(=O)C1CCN(C(=S)c2ccc(-c3ccc(Br)cc3)o2)CC1	ATG4B inh 50.8 (no result: PKA-R1A act, PKA-R2B activ) | PLA2 ctr inactive
CN(C)c1cccc(F)c1C(=O)NC(=O)Nc1ccc(Cl)cc1	none (no result: T cell HTS)
